Screening results from PubChem.
Shown are actives, neighbours in structure and some others; about 2.2% of the full set was active somewhere.
DENV2 CPE: DENV2-induced cell death inhibition | DENV2-infected cells, cytopathic effect rescue, plate reader | CPE inhibition, % at 9.99 µM | actives 1.7% (n = 350,000); in the data active = CPE inhibition above about 20%, passing the limit was not always enough; inconclusive = no clear call, values can overlap the other calls; tested in BHK-21 cells
C2C12 statin: protects C2C12 myotubes from simvastatin toxicity; rescue of ATP level, % at 7.49 µM; ATP luminescence, 48 h; scaled: DMSO 0, geranylgeraniol control 100; actives 0.78% (n = 330,000);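 active = mean ATP rescue above about 67%, or every replicate alone reaching that limit, limit read from the data, passing the limit was not always enough; inconclusive = no clear call, values can overlap the other calls; inactive = mean under the limit and some replicate under it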;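 note: myotubes were challenged with 10 µM simvastatin during compound exposure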
E-sel inducer: E-selectin induction on HUVECs; HUVEC E-selectin immunofluorescence imaging; normalized: neutral wells 0, TNF-alpha wells 100; P16581; actives 0.37% (n = 260,000); AID 686992; activation, % at 7.58 µM;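 active = mean E-selectin-positive cell signal at least 10% of the positive control, reached in at least 60% of replicates, without over 20% cell loss; inconclusive = no rule given, readout overlaps actives, possibly toxicity-flagged; inactive = the rest, including those meeting only one limit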
Target sequence (P16581 whole entry, looked up): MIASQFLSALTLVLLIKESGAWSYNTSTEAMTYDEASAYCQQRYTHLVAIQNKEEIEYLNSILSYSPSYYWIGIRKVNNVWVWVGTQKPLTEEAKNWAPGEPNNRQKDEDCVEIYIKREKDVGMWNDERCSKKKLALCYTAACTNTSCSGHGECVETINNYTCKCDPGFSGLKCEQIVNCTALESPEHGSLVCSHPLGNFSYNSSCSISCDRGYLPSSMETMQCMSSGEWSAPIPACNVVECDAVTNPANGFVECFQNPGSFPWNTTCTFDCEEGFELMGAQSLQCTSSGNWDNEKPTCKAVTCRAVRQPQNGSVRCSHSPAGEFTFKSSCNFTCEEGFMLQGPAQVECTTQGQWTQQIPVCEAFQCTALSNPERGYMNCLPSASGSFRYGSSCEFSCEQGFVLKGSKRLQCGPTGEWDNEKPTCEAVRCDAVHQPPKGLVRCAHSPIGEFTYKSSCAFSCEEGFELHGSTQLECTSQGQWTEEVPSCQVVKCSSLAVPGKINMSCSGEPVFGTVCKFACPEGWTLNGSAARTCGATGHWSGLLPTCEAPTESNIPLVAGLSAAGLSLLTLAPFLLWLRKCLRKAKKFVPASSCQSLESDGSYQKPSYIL
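assay system = HUVEC, human umbilical vein endothelial cells | input = 3,000 HUVEC seeded per well | medium = EGM-2 growth medium on 0.1% gelatin-coated wells | dosing = one compound dose added by pin transfer | signal = immunofluorescence imaging | read-out basis = % PE-positive cells | control set = TNF-alpha, DMSO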
Each line names hits and unclear results; the compound was inactive in the other large screens.

C[C@@H]1CCCCO[C@@H](CN(C)C(=O)CCCN(C)C)[C@@H](C)CN([C@@H](C)CO)C(=O)c2cc(NS(=O)(=O)c3ccc(Cl)cc3)ccc2O1	none (no result: C2C12 statin)
COc1ccc(OC)c(S(=O)(=O)N/N=C\c2c[nH]c3ccccc23)c1	DENV2 CPE 37.5
COCC(=O)Nc1nc(-c2ccc(C)cc2)c(C)s1	C2C12 statin 123 (no result: DENV2 CPE, E-sel inducer)
COc1cc(NC(=O)c2cc(S(=O)(=O)N3CCCCC3)ccc2N2CCOCC2)cc(OC)c1OC	DENV2 CPE 62.7
O=C(C[C@@H]1C=C[C@H](NC(=O)Cc2ccccn2)[C@@H](CO)O1)NCCCN1CCOCC1	none
C[C@H](CO)N1C[C@H](C)[C@H](CN(C)C(=O)Nc2cccc3ccccc23)OCCCC[C@H](C)Oc2ccc(NC(=O)Nc3ccc(F)cc3)cc2C1=O	DENV2 CPE 24.9 (no result: C2C12 statin)
C[C@H]1CN([C@@H](C)CO)C(=O)Cc2cc(NC(=O)C3CCCCC3)ccc2O[C@H]1CN(C)C(=O)Nc1cccc2ccccc12	DENV2 CPE inconclusive
C[C@@H]1CN([C@@H](C)CO)C(=O)c2cc(NC(=O)NC3CCCCC3)ccc2O[C@@H]1CN(C)Cc1ccc(C(=O)O)cc1	none
CC(=O)N[C@@H]1CC[C@H](CCNC(=O)C2CCCC2)O[C@H]1CO	DENV2 CPE 90
CNC[C@H]1Oc2ccc(NC(=O)c3ccncc3)cc2CC(=O)N([C@H](C)CO)C[C@@H]1C	DENV2 CPE 64.1
COc1ccc(NC(=O)COc2ccc3c(c2)OCO3)cc1	none
CC1(C(=O)NCc2cccc(C(F)(F)F)c2)CCN1Cc1cc2ccccc2o1 (configuration not stated)	DENV2 CPE 56
CCC(=O)Oc1ccc(C(CC)C(CC)c2ccc(OC(=O)CC)cc2)cc1 (configuration not stated)	DENV2 CPE 42.5
CCOc1cc(OCC)cc(C(=O)N2CCC[C@H]2C(=O)N2CCC[C@H]2C(=O)NCc2ccc(F)cc2F)c1	none (no result: C2C12 statin)
O=C1CCN(Cc2ccccc2)CCN1[C@H](COc1ccccc1)c1ccccc1	none
N#C[C@H]1[C@@H](c2ccccc2)[C@H](CO)N1C(=O)c1cc(Cl)cc(Cl)c1	none
COCC(=O)Nc1ccc2c(c1)C(=O)N(C)C[C@H](OC)[C@@H](C)CN(C(C)=O)[C@@H](C)CO2	none
COc1ccccc1CN1CCCC(N2CCN(c3ccccc3OC)CC2)C1 (configuration not stated)	DENV2 CPE 29.0 (no result: E-sel inducer)
O=C(NC1CCCC1)N[C@H]1CC[C@@H](CC(=O)N2CCOCC2)O[C@@H]1CO	none
C[C@H]1CCCCO[C@H](CN(C)C(=O)CCCN(C)C)[C@@H](C)CN([C@@H](C)CO)C(=O)c2cc(NC(=O)c3ccccc3)ccc2O1	DENV2 CPE 52.9
CC1(C(=O)NCc2cccc(C(F)(F)F)c2)CCN1Cc1ccc(-c2ccccc2)o1 (configuration not stated)	none
O=C(Cn1ncc2c3ccccc3n(Cc3ccccc3F)c2c1=O)NCC1CCCO1 (configuration not stated)	none
CN1CCN(C(=O)C[C@@H]2CC[C@H]3[C@@H](COC[C@@H](O)CN3CC3CCCC3)O2)CC1	none (no result: C2C12 statin)
CCS(=O)(=O)Nc1ccc2c(c1)C(=O)N(C)C[C@@H](OC)[C@H](C)CN(CCC(F)(F)F)[C@H](C)CO2	none
O=C(C[C@@H]1C[C@H]2c3cc(NC(=O)c4cccnc4)ccc3O[C@H]2[C@@H](CO)O1)NCc1ccccc1	none
N[C@@H]1CC[C@H](CCn2cc(-c3ccccn3)nn2)O[C@H]1CO	none
COc1ccc(NC(=O)N(C)C[C@H]2Oc3c(NS(=O)(=O)c4cccs4)cccc3C(=O)N([C@H](C)CO)C[C@@H]2C)cc1	none
Cc1noc(C)c1S(=O)(=O)Nc1ccc2c(c1)C(=O)N([C@@H](C)CO)C[C@@H](C)[C@H](CN(C)S(=O)(=O)c1cccs1)O2	none
Cc1ccc(S(=O)(=O)N2CCN(C(=O)COC(=O)Cc3ccc(F)cc3)CC2)c(C)c1	none
Cc1noc(C)c1NC(=O)N[C@@H]1CC[C@@H](CCNC(=O)C2CCCC2)O[C@H]1CO	DENV2 CPE 25
O=C(COc1ccccc1)N1CCN(c2nnc(-c3ccccc3)c3ccccc23)CC1	C2C12 statin 79 (no result: DENV2 CPE, E-sel inducer)
COCC(=O)Nc1ccc2c(c1)OC[C@@H](C)N(C(=O)Cc1cccnc1)C[C@@H](C)[C@H](OC)CN(C)C2=O	none (no result: E-sel inducer)
C=CCOC(=O)[C@H]1[C@@H]2C(=O)O[C@@H](c3ccccc3)[C@@H](c3ccccc3)N2[C@@H](c2ccc(OCCOC(=O)[C@H]3C[C@H]4C(=O)N[C@@H](CC(C)C)C(=O)N4[C@H]3c3cccc(OCCO)c3)cc2)[C@]12C(=O)Nc1ccccc12	none (no result: C2C12 statin, E-sel inducer)
COc1ccc(CN2C[C@@H](O)COC[C@@H]3O[C@H](CC(=O)NCc4ccccc4Cl)CC[C@H]32)cc1	none
O=C(C[C@@H]1C[C@@H]2c3cc(NC(=O)NC4CCCC4)ccc3O[C@@H]2[C@H](CO)O1)NCCc1ccccc1	none
O=C(C[C@H]1C=C[C@H](NC(=O)Cc2ccccn2)[C@@H](CO)O1)NCCCN1CCOCC1	none
COc1ccccc1N(CC(=O)NC(C)(C)C)C(=O)Cn1nnc(-c2ccc(C)o2)n1	none (no result: DENV2 CPE, E-sel inducer)
C[C@H](CO)N1C[C@H](C)[C@@H](CN(C)C)Oc2ccc(NC(=O)CCCN(C)C)cc2CC1=O	E-sel inducer 204.1
CC1CCN(C(=O)c2ccc(CNc3c(N4CCCC4)c(=O)c3=O)cc2)CC1	none (no result: C2C12 statin)
C[C@@H]1CN([C@H](C)CO)C(=O)c2cccc(NC(=O)Nc3ccc4c(c3)OCO4)c2O[C@@H]1CN(C)C	none (no result: E-sel inducer)
CO[C@H]1CN(C)C(=O)c2ccc(NC(=O)Nc3ccc(C(F)(F)F)cc3)cc2OC[C@H](C)NC[C@H]1C	none
CCC(SC1=NCCS1)C(=O)Nc1ccc(S(N)(=O)=O)cc1 (configuration not stated)	DENV2 CPE 26 (no result: C2C12 statin, E-sel inducer)
Cc1ccc(S(=O)(=O)N(C)C[C@H]2OCCCC[C@@H](C)Oc3ccc(NS(=O)(=O)c4c(C)noc4C)cc3C(=O)N([C@@H](C)CO)C[C@@H]2C)cc1	DENV2 CPE 29 (no result: C2C12 statin, E-sel inducer)
C[C@H]1CN([C@@H](C)CO)C(=O)c2cccc(NS(C)(=O)=O)c2O[C@@H]1CN(C)Cc1ccc(Oc2ccccc2)cc1	E-sel inducer 32
C=CCOC(=O)C1=C[C@H](c2ccc(C(F)(F)F)cc2)[C@@H](CCCO)[C@H](OCC)O1	none
CCCC#Cc1cnc2c(c1)C(=O)N([C@@H](C)CO)C[C@H](C)[C@@H](CN(C)C(=O)c1cccc(F)c1)O2	none
C[C@H](CO)N1C[C@H](C)[C@@H](CN(C)C)Oc2ccc(NC(=O)Nc3cccc4ccccc34)cc2C1=O	none (no result: DENV2 CPE)
COCC(=O)N1CC(=O)N2[C@@H](CO)[C@H](c3ccc(C#CC4CC4)cc3)[C@@H]2C1	none (no result: C2C12 statin)
CN(C)CC(=O)Nc1ccc2c(c1)[C@@H]1C[C@H](CC(=O)NCc3ccccc3)O[C@H](CO)[C@@H]1O2	none
CC(C)c1ccccc1OCCCN1CCCC1	none (no result: E-sel inducer)
COc1ccc(Br)cc1/C=C/c1ccc2cccc(O)c2n1	C2C12 statin 68
C[C@H](CO)N1C[C@H](C)[C@@H](CN(C)C(=O)Nc2cccc3ccccc23)Oc2c(NC(=O)Nc3cccc4ccccc34)cccc2C1=O	none (no result: C2C12 statin)
O=C(NCc1ccccc1)C1CCC(CNS(=O)(=O)c2cccs2)CC1 (configuration not stated)	C2C12 statin 96.6 (no result: E-sel inducer)
CCNC(=O)C[C@@H]1C=C[C@H](NC(=O)C2CCOCC2)[C@H](CO)O1	none
O=C(C1CCCC1)N1CCCCN2[C@H](CO)[C@H](c3ccc(C4=CCCC4)cc3)[C@@H]2C1	none
CN1CCN(CC(O)COc2ccc(S(=O)(=O)N3CCOCC3)cc2)CC1 (configuration not stated)	DENV2 CPE 45.9
